Calls of active or inactive are those of the source.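 How the source made its calls: active means inhibition of the malaria parasite aminopeptidase at 45% or more; inactive means inhibition below 45%.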
Biological target: Aminopeptidase N (Plasmodium falciparum (isolate 3D7)) (UniProt O96935)
Assay: recombinant PfM1AAP inhibitors, late-stage follow-up, biochemical, fluorescence, recombinant enzyme, assay provider (AID 492978)
Settings: H-Leu-NHMec fluorescence, at 5 µM, stronger effect = higher value
In short: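 Read-out basis: % inhibition relative to uninhibited enzyme. Test system: recombinant P. falciparum M1 aminopeptidase. Incubation: 10 min preincubation, 30 min kinetic reading. Measured by: kinetic fluorescence, excitation 370 nm, emission 460 nm. Benchmarks: no-inhibitor enzyme wells and no-enzyme background wells. Reagent: fluorogenic substrate H-Leu-NHMec at 50 µM final. Dosing: one dose, 5 µM.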

Chain of Aminopeptidase N (Plasmodium falciparum (isolate 3D7)) (O96935 whole entry, looked up): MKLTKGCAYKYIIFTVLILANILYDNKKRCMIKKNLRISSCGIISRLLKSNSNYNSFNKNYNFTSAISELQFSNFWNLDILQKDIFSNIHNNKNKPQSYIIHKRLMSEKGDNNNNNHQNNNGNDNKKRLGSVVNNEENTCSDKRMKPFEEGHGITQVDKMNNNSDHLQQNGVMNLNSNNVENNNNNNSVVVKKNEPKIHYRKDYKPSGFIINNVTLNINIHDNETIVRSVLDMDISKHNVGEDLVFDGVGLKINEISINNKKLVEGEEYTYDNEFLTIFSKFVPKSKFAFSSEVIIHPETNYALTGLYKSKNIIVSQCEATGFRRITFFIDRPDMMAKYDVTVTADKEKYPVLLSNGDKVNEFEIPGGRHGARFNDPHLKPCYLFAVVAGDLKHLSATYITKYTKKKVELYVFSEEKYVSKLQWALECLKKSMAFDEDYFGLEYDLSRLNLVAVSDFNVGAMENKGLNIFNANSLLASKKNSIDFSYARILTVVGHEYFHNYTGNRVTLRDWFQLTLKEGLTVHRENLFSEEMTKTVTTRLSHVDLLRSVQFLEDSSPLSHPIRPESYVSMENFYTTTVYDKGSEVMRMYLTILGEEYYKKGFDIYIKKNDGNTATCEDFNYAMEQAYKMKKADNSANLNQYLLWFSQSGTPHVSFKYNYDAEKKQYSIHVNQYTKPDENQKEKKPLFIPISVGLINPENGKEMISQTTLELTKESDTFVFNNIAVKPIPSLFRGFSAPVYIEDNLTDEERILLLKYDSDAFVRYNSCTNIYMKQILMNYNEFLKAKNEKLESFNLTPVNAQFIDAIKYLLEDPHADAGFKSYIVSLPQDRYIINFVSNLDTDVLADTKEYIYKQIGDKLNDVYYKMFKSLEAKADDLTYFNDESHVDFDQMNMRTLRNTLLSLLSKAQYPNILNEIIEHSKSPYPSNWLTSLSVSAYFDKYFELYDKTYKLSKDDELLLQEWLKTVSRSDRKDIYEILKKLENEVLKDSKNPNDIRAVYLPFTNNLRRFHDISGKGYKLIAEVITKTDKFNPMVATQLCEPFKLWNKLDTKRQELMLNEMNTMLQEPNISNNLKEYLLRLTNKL

## CC(=O)N1N=C(c2c(O)n(C)c(=O)n(C)c2=O)CC1c1ccccc1 (stereo not drawn)
  inhibition: 7% (inactive)

## O=C(NCCC1=CCCCC1)C1CCN(S(=O)(=O)c2ccc(Br)s2)CC1
  inhibition: 45%

## COc1ccccc1-c1nc2ccccc2c(=O)n1NC(=O)c1cccs1
  inhibition: 38% (inactive)

## COc1ccc(C2CC(c3c(-c4ccccc4)c4cc(Cl)ccc4[nH]c3=O)=NN2C(=O)CCC(=O)O)cc1 (stereo not drawn)
  inhibition: 0% (inactive)

## O=C(NCc1ccco1)C1CCCN(S(=O)(=O)c2cccc3nonc23)C1 (stereo not drawn)
  inhibition: 17% (inactive)

## O=C(O)CCC(=O)N1N=C(c2c(-c3ccccc3)c3cc(Cl)ccc3[nH]c2=O)CC1c1cccs1 (stereo not drawn)
  inhibition: 13% (inactive)

## O=C(NCc1cccc(F)c1)C1CCN(S(=O)(=O)Cc2ccccc2)CC1
  inhibition: 69%

## O=C1N=c2ccccc2=C1c1sc(=S)n(NC(=O)c2ccccc2)c1O
  inhibition: 13% (inactive)

## COc1ccc(OC)c(/C=C2\SC(=S)N(C(C(=O)O)c3ccccc3)C2=O)c1 (stereo not drawn)
  inhibition: 16% (inactive)

## O=C(O)CCC(=O)N1N=C(c2c(-c3ccccc3)c3cc(Cl)ccc3[nH]c2=O)CC1c1ccco1 (stereo not drawn)
  inhibition: 13% (inactive)

## O=C(Nn1c(C2CCC2)nc2ccccc2c1=O)c1cccs1
  inhibition: 8% (inactive)

## O=C1/C(=C/c2cccs2)SC(=S)N1NS(=O)(=O)c1ccccc1
  inhibition: 20% (inactive)

## O=C1N=c2ccccc2=C1c1sc(=S)n(NC(=O)c2cccc(O)c2)c1O
  inhibition: 48%
